# OX1R antag-1 – OX1R (HCRTR1) antagonists, primary screen, fluorescence, CHO/OX1R cells, Fluo-8 calcium, orexin A; Orexin/Hypocretin receptor type 1 (Homo sapiens), O43613; inhibition, % at 5 µM; actives 0.43% (n = 330,000); Fluo-8 calcium fluorescence; AID 434989, 2010;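 active means inhibition above its plate's threshold, mean inhibition of all tested compounds on the plate plus 3 SD, cut at about 37% in these data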;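 further: 0% = orexin A challenge wells and 100% = SB-334867-A antagonist wells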
# CHO parental Ca – ATP-evoked calcium signal inhibitors, parental CHO, primary screen, counter-screen for OX1R antagonist project, cell-based, fluorescence, Fluo-8 calcium dye | parental CHO-K1, ATP-induced calcium, Fluo-8 fluorescence | inhibition, % at 5.6 µM | actives 0.63% (n = 330,000) | AID 463079, 2010;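 active means inhibition above that plate's mean sample inhibition plus 3 SD, cut at about 26% in these data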;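 further: 0% = ATP-challenged DMSO wells and 100% = DMSO wells without ATP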
#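 Test system: untransfected parental CHO cell line; also added: ATP stimulus; dosing: 5.6 µM, single dose; signal: calcium-sensitive Fluo-8 fluorescence; measure: percent inhibition of ATP-evoked calcium rise, normalized to controls; benchmarks: low control ATP plus DMSO, high control DMSO only; replication: one well per compound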
# GPR7 antag – GPR7 receptor antagonists, primary screen, cell-based, fluorescence, single concentration | inhibition, % at 4.4 µM | actives 1.1% (n = 290,000) | GPR7-expressing cells, fluorescence antagonist assay | AID 1861, 2009; in the data active means inhibition above about 16%, passing the limit was not always enough;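 further: cells stimulated with the agonist NPW; 0% = agonist with vehicle and 100% = vehicle without agonist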
# Target sequence (P48145 whole entry, looked up): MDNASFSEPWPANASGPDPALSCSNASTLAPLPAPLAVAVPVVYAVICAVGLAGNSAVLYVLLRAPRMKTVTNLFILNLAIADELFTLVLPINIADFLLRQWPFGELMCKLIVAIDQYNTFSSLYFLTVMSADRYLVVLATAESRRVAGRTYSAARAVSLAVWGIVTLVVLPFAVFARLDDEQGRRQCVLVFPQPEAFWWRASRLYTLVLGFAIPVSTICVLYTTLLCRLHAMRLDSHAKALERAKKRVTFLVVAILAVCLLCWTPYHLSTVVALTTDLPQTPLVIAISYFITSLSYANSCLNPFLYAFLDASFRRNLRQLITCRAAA
# TAAR1 antag – human TAAR1 antagonists, primary screen, Fluo-8 calcium fluorescence, CHO RD-HGA16 cells; Trace amine-associated receptor 1 (Homo sapiens), Q96RJ0; antagonist; inhibition, % at 3 µM; actives 1.5% (n = 360,000); AID 624466, 2012;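 active means inhibition above a per-plate cutoff, the mean inhibition of test compounds on that plate plus 3 SD, cut at about 49% in these data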;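 further: 0% = DMSO plus EC80 beta-PEA response and 100% = DMSO alone without agonist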
#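 Material: CHO RD-HGA16 cells bearing hTAAR1; compound dosing: one-point dosing, 3 µM nominal final; schedule: dye loading 75 min at 37 °C, then 30 min room temperature; measured by: calcium fluorescence with Fluo-8; control set: vehicle and agonist controls; replication: n of 1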
# TAAR1 ag – human TAAR1 agonists, primary screen, Fluo-8 calcium fluorescence, CHO RD-HGA16 cells; actives 0.99% (n = 360,000); activation, % at 3 µM; AID 624467, 2012; vehicle wells 0%, saturating PEA agonist 100%;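 active means activation above the mean activation of all test compounds in the run plus 3 SD, cut at about 38% in these data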
#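 Test system: RD-HGA16 (CHO) cells co-expressing Gα16 and hTAAR1; dosing: one-point dosing at 3 µM (nominal); timing: 17-24 h seeding, 75 min 37 °C dye, 30 min RT; signal: kinetic Fluo-8 calcium fluorescence; read-out basis: % activation relative to PEA EC100 response; controls: DMSO and PEA EC100; replicates: n 1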
# OX1R antag-2 – antagonists of human orexin 1 receptor (OX1R). Orexin/Hypocretin receptor type 1 (Homo sapiens), O43613. OX1R-expressing cells, FRET antagonist read-out. inhibition, % at 6.6 µM. actives 1.8% (n = 330,000). AID 485270, 2010; in the data active means inhibition mostly above about 38%, no sharp cut-off; inactive means mostly below about 40%;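 further: 0% = agonist challenge alone and 100% = reference antagonist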
# Active calls of the source: *; . = not tested or not shown. An excerpt weighted towards active compounds, which were near 4.6% of everything screened.
SMILES,OX1R antag-1,CHO parental Ca,GPR7 antag,TAAR1 antag,TAAR1 ag,OX1R antag-2
CC(C)(C)C(=O)/C(=C\c1ccc([N+](=O)[O-])cc1)n1cncn1,14,23,17,.,.,101*
C=CCN(c1ccccc1)S(=O)(=O)c1cc2c(cc1C)N(C)CCO2,-48,-2,-9,4,-3,18
Cc1cccc(Nc2ccc(C(=O)O)cc2[N+](=O)[O-])c1C,-8,-5,-10,-1,0,16
Cc1ccc(S(=O)(=O)N(C)c2ccc(OCC(=O)Nc3nc4c(ccc5ccccc54)s3)cc2)cc1,-2,-2,-7,-14,-1,9
COc1ccc(N(Cc2cc3cc(OC)ccc3[nH]c2=O)S(=O)(=O)c2ccc(NC(C)=O)cc2)cc1,-17,-22,-11,58*,29,23
COC(=O)c1ccc(Nc2ccc3nonc3c2[N+](=O)[O-])cc1,-3,-3,-10,-4,2,5
CCOC(=O)N(C)c1c(CC)nc2c(OCc3ccc(Cl)cc3Cl)cccn12,.,.,.,21,11,.
O=C(Nc1ccc(Cl)c(C(F)(F)F)c1)c1ccncc1,-7,-12,3,-25,21,32
Cc1nc2ccc(NS(=O)(=O)c3ccc(F)cc3F)cc2s1,9,-18,.,6,4,6
COc1ccc(C(=O)N2CCCC(c3cc(C(=O)NCc4cccnc4)no3)C2)cc1 (stereo not drawn),.,.,.,-35,3,.
O=C(Nc1cc(Sc2ccccn2)cc([N+](=O)[O-])c1)c1ccc([N+](=O)[O-])cc1,44*,41*,-7,24,15,22
O=C(COC(=O)/C=C/c1ccccc1)Nc1ccc2c(c1)OCCO2,-8,-12,.,-3,4,-1
O=C(CSc1nc2ncc(Br)cc2[nH]1)Nc1ccccc1-c1ccccc1,17,-2,-6,-25,20,36
O=C(NCc1cccs1)c1cccn2c(=O)c3sccc3nc12,-10,-19,-2,-20,3,20
Cc1cccn2c(=O)c3cc(C(=O)NCCN4CCOCC4)c(=N)n(CCN4CCOCC4)c3nc12,-1,1,6,7,-3,53*
O=C(O)COc1c(-c2ccco2)oc2ccccc2c1=O,-3,-9,-11,3,0,14
CCN(CC)c1ccc(/C=N/NC(=O)c2cccc(S(=O)(=O)Nc3ccccc3OC)c2)c(O)c1,25,-10,-19,11,4,79*
COc1cccc(/C=C/C(=O)Nc2cccc(C(C)=O)c2)c1OC,-20,-9,-7,6,20,15
COc1cc(CN2C[C@@H](CO)O[C@@H](n3cnc4c(NCc5ccc(F)cc5)ncnc43)C2)cc(OC)c1OC,.,.,.,0,6,.
O=c1cc(-c2ccccc2Cl)oc2c(NS(=O)(=O)c3cccs3)ccc(O)c12,16,-11,.,40,1,73*
O=[N+]([O-])c1ccc(N=Nc2c(Cl)cc(O)cc2Cl)cc1,39*,67*,62*,59*,3,58*
O=C1c2cccc3c([N+](=O)[O-])ccc(c23)C(=O)N1c1nccs1,20,14,4,45,-3,62*
CC(=O)c1ccc(-c2nnc(CCC(=O)N(C)Cc3cccc4cnccc34)o2)s1,-24,-5,-7,31,2,35*
CCn1c(=O)n(CC)c2cc(N3CCCC3)c(NC(=O)c3ccccc3)cc21,-37,-25,-9,-38,-3,32
COC(=O)c1c(NC(=O)c2ccc([N+](=O)[O-])o2)sc2c1CCN(C(C)C)C2,-19,-11,-7,-8,-1,65*
SMILES,OX1R antag-1,CHO parental Ca,GPR7 antag,TAAR1 antag,TAAR1 ag,OX1R antag-2
COc1ccc(C)cc1NC(=O)CN1C(=O)COc2ccc(S(=O)(=O)N3CCCCC3)cc21,-34,-22,-9,-13,-2,13
O=C(COC(=O)c1cc([N+](=O)[O-])ccc1N1CCOCC1)Nc1ccc(Cl)cn1,-22,-15,9,4,4,52*
O=C(Nc1ccccc1O)C(c1ccccc1)c1ccccc1,23,67*,19,35,5,14
NN1C(=O)/C(=C2/Sc3ccccc3N2CCCS(=O)(=O)O)SC1=S,2,9,14,-7,1,38*
CCOC(=O)C1=C(C)Nc2ccccc2N/C1=N\S(=O)(=O)c1ccc(Cl)cc1,6,-1,.,32,8,30*
CC(=O)c1sc2nc(C)cc(C)c2c1N,2,-13,7,5,4,27
COc1ccc(C)cc1S(=O)(=O)Nc1ccc2c(c1)N(C(C)=O)CCC2,-21,-13,.,-3,4,9
CCN(CC)S(=O)(=O)c1cc(NC(=O)C2CCN(c3ncnc4sc(C)c(C)c34)CC2)ccc1Cl,14,7,.,65*,5,23
CCOC(=O)c1ccc(NC(=O)CN(c2ccc(C)cc2)S(=O)(=O)c2c(C)n[nH]c2C)cc1,19,9,12,52*,34,1
Cn1c(/C=C/c2ccccc2[N+](=O)[O-])nc2ccccc2c1=O,.,.,-20,10,5,.
CCN(CC(=O)NCc1ccc(Cl)cc1)C(=O)CN1C(=O)NC(C)(c2ccccc2)C1=O (stereo not drawn),-15,-19,-12,-5,0,12
Cn1c(CCC(=O)Nc2cc(S(C)(=O)=O)ccc2Cl)nc2cc(S(=O)(=O)N3CCOCC3)ccc21,-2,-12,.,-12,4,9
COc1ccc(CCNC(=O)c2ccc(OCc3c(C)noc3C)c(OC)c2)cc1,-26,-16,.,23,7,11
COCCCN1C(=O)c2ccc(C(=O)OCC(=O)N3CCN(c4ccccc4)CC3)cc2C1=O,2,-3,.,-30,3,46*
Cc1ccc(-n2c(-c3ccc(Br)cc3)c[n+]3c2CCc2ccc4cccnc4c2-3)cc1,90*,84*,65*,-2,18,11
Cc1[nH]c2ccccc2c1/C=N/NC(=O)c1cc(-c2ccccc2)n[nH]1,30,7,3,61*,15,70*
CCCCC1=CC2=CC(=O)C(C)(OC(=O)CC)C(=O)C2=CN1Cc1ccc2c(c1)OCO2 (stereo not drawn),-12,-18,.,2,3,27

# Bioassay records deposited in PubChem by The Scripps Research Institute Molecular Screening Center.
